Experimental findings from ChEMBL document CHEMBL1275303, “Synthesis and antimicrobial activity of 2-substituted [4-(1,3,4-oxadiazol-2-yl methyl)] phthalazin-1(2H)-one derivatives” (2010) are described below.

SMILES strings stand for the structures.

In experiment [1] the test system is Escherichia coli. The experiment in a line: Antimicrobial activity against Escherichia coli at 50 ug/mL after 24 hrs by well plate method. The class given is functional. To be noted: read-out: IZ. The procedure, abridged:
(§1)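 Agar well diffusion in nutrient agar. About 1 cm³ of a 24 h broth culture was placed in sterile dishes, and molten agar at 45 °C was poured over it and set. 6 mm wells were bored and filled with compound in DMSO (100 or 50). Plates were incubated 24 h at 37 °C, and the inhibition zone was read in mm. Duplicate runs, with standard deviation; amoxicillin as reference.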

Experiment [2] deals with Bacillus subtilis. Description: Antimicrobial activity against Bacillus subtilis at 50 ug/mL after 24 hrs by well plate method. The class given is functional. To be noted: read-out: IZ. In short, it runs like this: as §1
Experiment [3] relates to Chrysosporium keratinophilum. Description: Antimicrobial activity against Chrysosporium keratinophilum at 100 ug/mL after 72 hrs by well plate method. The class given is functional. To be noted: read-out: IZ. The procedure, abridged: (§2)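 Antifungal well-plate assay on Sabouraud dextrose agar using a 72 h old broth culture of the fungal strain. Wells were filled with compound dissolved in DMSO (100 or 50), and the zone of inhibition around each well was measured. […] served as reference.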

Experiment [4] concerns Staphylococcus aureus. Description: Antimicrobial activity against Staphylococcus aureus at 100 ug/mL after 24 hrs by well plate method. The class given is functional. To be noted: read-out: IZ. The procedure, abridged:
as §1

Experiment [5] relates to Candida albicans. The experiment in a line: Antimicrobial activity against Candida albicans at 100 ug/mL after 72 hrs by well plate method. The conditions noted are these: read-out: IZ. The class given is functional. The procedure, abridged: as §2
The subject of experiment [6] is Bacillus subtilis. The experiment in a line: Antimicrobial activity against Bacillus subtilis at 100 ug/mL after 24 hrs by well plate method. The conditions noted are these: read-out: IZ. The class given is functional. The procedure, abridged:
as §1

Experiment [7] has as its system Nannizzia gypsea. Description: Antimicrobial activity against Microsporum gypseum at 50 ug/mL after 72 hrs by well plate method. To be noted: read-out: IZ. It counts as functional. The procedure, abridged:
as §2

Experiment [8] has as its system Aspergillus flavus. Description: Antimicrobial activity against Aspergillus flavus at 50 ug/mL after 72 hrs by well plate method. The class given is functional. The conditions noted are these: read-out: IZ.
Experiment [9] deals with Candida albicans. The experiment in a line: Antimicrobial activity against Candida albicans at 50 ug/mL after 72 hrs by well plate method. It counts as functional. The conditions noted are these: read-out: IZ. The procedure, abridged:
as §2

Experiment [10] relates to Staphylococcus aureus. Description: Antimicrobial activity against Staphylococcus aureus at 50 ug/mL after 24 hrs by well plate method. The conditions noted are these: read-out: IZ. The class given is functional. In short, it runs like this:
as §1

Experiment [11] has as its system Chrysosporium keratinophilum. Description: Antimicrobial activity against Chrysosporium keratinophilum at 50 ug/mL after 72 hrs by well plate method. The class given is functional. To be noted: read-out: IZ. In short, it runs like this:
as §2

Experiment [12] has as its system Salmonella typhi. Description: Antimicrobial activity against Salmonella typhi at 100 ug/mL after 24 hrs by well plate method. It counts as functional, Salmonella enterica subsp. enterica serovar Typhi. To be noted: Salmonella enterica, read-out: IZ. The procedure, abridged:
(§3)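 Agar well diffusion in nutrient agar: about 1 cm³ of a 24 h broth culture placed in a sterile dish, molten agar at 45 °C poured over it and allowed to set. 6 mm holes cut with a sterile cork borer and filled with compound solution in DMSO. Incubated 24 h at 37 °C; inhibition zone diameter read in mm. Run in duplicate, standard deviation calculated.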

Experiment [13] relates to Aspergillus flavus. Description: Antimicrobial activity against Aspergillus flavus at 100 ug/mL after 72 hrs by well plate method. It counts as functional. The conditions noted are these: read-out: IZ.
The subject of experiment [14] is Salmonella typhi. The experiment in a line: Antimicrobial activity against Salmonella typhi at 50 ug/mL after 24 hrs by well plate method. The class given is functional, Salmonella enterica subsp. enterica serovar Typhi. To be noted: Salmonella enterica, read-out: IZ. The procedure, abridged: as §3
The test system of experiment [15] is Nannizzia gypsea. Description: Antimicrobial activity against Microsporum gypseum at 100 ug/mL after 72 hrs by well plate method. It counts as functional. The conditions noted are these: read-out: IZ. The procedure, abridged: as §2
Experiment [16] concerns Escherichia coli. The experiment in a line: Antimicrobial activity against Escherichia coli at 100 ug/mL after 24 hrs by well plate method. The class given is functional. To be noted: read-out: IZ. The procedure, abridged:
as §1

`O=c1c2ccccc2c(Cc2nnc(-c3ccc(Cl)nc3)o2)nn1CCN1CCOCC1`: the zone of inhibition at 50 µg/mL stood at 1.5 mm in the experiment on Escherichia coli [1]; 4.5 mm with Bacillus subtilis [2]; 4 mm in the experiment on Nannizzia gypsea [7]; 4.5 mm with Aspergillus flavus [8]; 6.5 mm with Candida albicans [9]; 3.5 mm with Staphylococcus aureus [10]. Further, the zone of inhibition at 50 µg/mL in experiment [11] is 1.5 mm; in the experiment on Salmonella typhi [14], 3.5 mm. For the same molecule, the zone of inhibition at 100 µg/mL in [3] stood at 4.5 mm; in the experiment with Staphylococcus aureus [4], 7 mm; in the experiment with Candida albicans [5] it was 10.5 mm; in the experiment with Bacillus subtilis [6] it was 9 mm; in the experiment on Salmonella typhi [12], 6.5 mm; with Aspergillus flavus [13] it was 8 mm. Besides, the zone of inhibition at 100 µg/mL in the experiment with Nannizzia gypsea [15] was 9.5 mm; with Escherichia coli [16], 5.5 mm.
